Reference: ChEMBL document CHEMBL1932935, “Synthesis and biological effects of some kynurenic acid analogs” (Bioorg Med Chem, 2011)
Activity calls are given as the source filed them. No cut-off for these calls is given here.

Key:
Hippocampus = assay: Antiexcitatory activity in rat hippocampus pyramidal CA1 region assessed as reduction in field excitatory postsynaptic potential at 16 uM by electrophysiologic method; format: functional
Outline: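 Acute rat hippocampal slices; recording solution ACSF with 3 mM CaCl2 and 1.5 mM MgSO4, 1.5–2 mL/min flow, 34 °C. Schaffer collaterals stimulated; fEPSP amplitude recorded in CA1 pyramidal layer before, during and after bath application of compound in ACSF. Amplitudes normalized to 10-min control period; four slices per compound.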

Rattus norvegicus [1] = assay: Inhibition of NMDA in intraperitoneally dosed Wistar rat hippocampus pyramidal CA1 region assessed as reduction in amplitude of population spike by electrophysologic method; format: functional, organism-based
Mus musculus [2] = assay: Toxicity in C57/BL6 mouse assessed as effect on ambulation time dosed intraperitoneally equimolar to 200 mg/kg KYNA-1 for 9 days measured after 2 hrs post last dose by open field test; format: organism-based, C57Bl/6; set-up: dose 200 mg/kg, route intraperitoneal; details: in vivo, ip
Outline: (§1)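 Six-week-old male C57Bl/6 mice, dosed ip once daily at 5 mL/kg in distilled water adjusted to pH 6.5; saline controls. Acute testing was 2 h after a single dose; chronic testing was on day 9, 2 h after the last of 9 daily doses. Each mouse was placed in a black open-field box (48×48×40 cm) and video-tracked for 5 min, scoring ambulation time, mean velocity and rearings.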

Mus musculus [3] = assay: Toxicity in C57/BL6 mouse assessed as decrease in number of rearings dosed intraperitoneally equimolar to 200 mg/kg KYNA-1 for 9 days measured after 2 hrs post last dose by open field test; format: organism-based, C57Bl/6; set-up: dose 200 mg/kg, route intraperitoneal; details: in vivo, ip; outline: as §1
Mus musculus [4] = assay: Toxicity in C57/BL6 mouse assessed as effect on movement velocity dosed intraperitoneally equimolar to 200 mg/kg KYNA-1 as single dose measured after 2 hrs by open field test; format: organism-based, C57Bl/6; set-up: dose 200 mg/kg, route intraperitoneal; details: in vivo, ip; outline: as §1
Mus musculus [5] = assay: Toxicity in C57/BL6 mouse assessed as effect on ambulation time dosed intraperitoneally equimolar to 200 mg/kg KYNA-1 as single dose measured after 2 hrs by open field test; format: organism-based, C57Bl/6; set-up: dose 200 mg/kg, route intraperitoneal; details: in vivo, ip; outline: as §1
Mus musculus [6] = assay: Toxicity in C57/BL6 mouse assessed as effect on movement velocity dosed intraperitoneally equimolar to 200 mg/kg KYNA-1 for 9 days measured after 2 hrs post last dose by open field test; format: organism-based, C57Bl/6; set-up: dose 200 mg/kg, route intraperitoneal; details: in vivo, ip; outline: as §1
Mus musculus [7] = assay: Toxicity in C57/BL6 mouse assessed as decrease in number of rearings dosed intraperitoneally equimolar to 200 mg/kg KYNA-1 as single dose measured after 2 hrs by open field test; format: organism-based, C57Bl/6; set-up: dose 200 mg/kg, route intraperitoneal; details: in vivo, ip; outline: as §1
Mus musculus [8] = assay: Toxicity in C57/BL6 mouse assessed as effect on ambulation time at 200 mg/kg, ip administered as single dose measured after 2 hrs by open field test; format: organism-based, C57Bl/6; set-up: dose 200 mg/kg, route intraperitoneal; details: in vivo; outline: as §1
Mus musculus [9] = assay: Toxicity in C57/BL6 mouse assessed as decrease in number of rearings at 200 mg/kg, ip administered as single dose measured after 2 hrs by open field test; format: organism-based, C57Bl/6; set-up: dose 200 mg/kg, route intraperitoneal; details: in vivo; outline: as §1
Mus musculus [10] = assay: Toxicity in C57/BL6 mouse assessed as effect on movement velocity at 200 mg/kg, ip for 9 days measured after 2 hrs post last dose by open field test; format: organism-based, C57Bl/6; set-up: dose 200 mg/kg, route intraperitoneal; details: in vivo; outline: as §1
Mus musculus [11] = assay: Toxicity in C57/BL6 mouse assessed as effect on movement velocity at 200 mg/kg, ip administered as single dose measured after 2 hrs by open field test; format: organism-based, C57Bl/6; set-up: dose 200 mg/kg, route intraperitoneal; details: in vivo; outline: as §1
Rattus norvegicus [12] = assay: Inhibition of NMDA in Wistar rat hippocampus pyramidal CA1 region assessed as reduction in amplitude of population spike at 200 mg/kg/day, ip up to 90 mins by electrophysologic method; format: functional; details: 1.5 h, read-out: INH, route intraperitoneal
Mus musculus [13] = assay: Toxicity in C57/BL6 mouse assessed as decrease in number of rearings at 200 mg/kg, ip for 9 days measured after 2 hrs post last dose by open field test; format: organism-based, C57Bl/6; set-up: dose 200 mg/kg, route intraperitoneal; details: in vivo; outline: as §1
Mus musculus [14] = assay: Toxicity in C57/BL6 mouse assessed as effect on ambulation time at 200 mg/kg, ip for 9 days measured after 2 hrs post last dose by open field test; format: organism-based, C57Bl/6; set-up: dose 200 mg/kg, route intraperitoneal; details: in vivo; outline: as §1
Rattus norvegicus [15] = assay: Inhibition of NMDA in Wistar rat hippocampus pyramidal CA1 region assessed as reduction in amplitude of population spike at 200 mg/kg/day, ip measured up to 60 mins by electrophysologic method; format: functional; details: 1 h, read-out: INH, route intraperitoneal

## O=C(NCCN1CCCC1)c1cc(=O)c2ccccc2[nH]1
Hippocampus
  Activity: inactive

## O=C(c1cc(=O)c2ccccc2[nH]1)N1CCNCC1
Hippocampus
  Activity: inactive

## O=C(O)c1cc(=O)c2ccccc2[nH]1 [TRANSTORINE]
Hippocampus
  Activity: 70%

## CN(C)CCCNC(=O)c1cc(=O)c2ccccc2[nH]1
Rattus norvegicus [1]
  inhibition: inactive
Hippocampus
  Activity: inactive

## O=C(NCCN1CCCCC1)c1cc(=O)c2ccccc2[nH]1
Hippocampus
  Activity: inactive

## O=C(NCCN1CCOCC1)c1cc(=O)c2ccccc2[nH]1
Hippocampus
  Activity: inactive

## CN1CCCCC1CNC(=O)c1cc(=O)c2ccccc2[nH]1 (centres undefined)
Hippocampus
  Activity: inactive

## CN1CCN(C(=O)c2cc(=O)c3ccccc3[nH]2)CC1
Hippocampus
  Activity: inactive

## CCN(CC)CCNC(=O)c1cc(=O)c2ccccc2[nH]1
Hippocampus
  Activity: inactive

## O=C(c1cc(=O)c2ccccc2[nH]1)N1CCN(Cc2ccccc2)CC1
Hippocampus
  Activity: inactive

## CN(C)CCCNC(=O)c1cc(O)c2ccccc2n1.Cl
Mus musculus [2]
  Activity: Non-toxic
Mus musculus [3]
  Activity: Non-toxic
Mus musculus [4]
  Activity: Non-toxic
Mus musculus [5]
  Activity: Non-toxic
Mus musculus [6]
  Activity: Non-toxic
Mus musculus [7]
  Activity: Non-toxic

## Cl.O=C(NCCN1CCCC1)c1cc(O)c2ccccc2n1
Mus musculus [2]
  Activity: Non-toxic
Mus musculus [3]
  Activity: Non-toxic
Mus musculus [4]
  Activity: Non-toxic
Mus musculus [5]
  Activity: Non-toxic
Mus musculus [6]
  Activity: Non-toxic
Mus musculus [7]
  Activity: Non-toxic

## Nc1ccccc1C(=O)C[C@H](N)C(=O)O.O=S(=O)(O)O
Mus musculus [2]
  Activity: Non-toxic
Mus musculus [3]
  Activity: Toxic
Mus musculus [4]
  Activity: Non-toxic
Mus musculus [5]
  Activity: Non-toxic
Mus musculus [6]
  Activity: Non-toxic
Mus musculus [7]
  Activity: Toxic
Hippocampus
  Activity: inactive

## CN(C)CCNC(=O)c1cc(O)c2ccccc2n1.Cl
Mus musculus [8]
  Activity: Non-toxic
Mus musculus [9]
  Activity: Toxic
Mus musculus [10]
  Activity: Non-toxic
Mus musculus [11]
  Activity: Non-toxic
Rattus norvegicus [12]
  inhibition in vivo at 200 mg/kg/day: 30%
Mus musculus [13]
  Activity: Non-toxic
Hippocampus
  Activity: 50%
Mus musculus [14]
  Activity: Non-toxic
Rattus norvegicus [15]
  inhibition in vivo at 200 mg/kg/day: 25%
